High-throughput results (PubChem)
Compounds with a hit are over-represented: about 2.9% of the library has one in this group of screens.
MC4R ag barr – agonists of human melanocortin 4 receptor (MC4R) beta-arrestin; U2OS MC4R beta-arrestin complementation, luminescence; percent of melanotan II response, DMSO zero; activation, % at 8.9 µM; 0.98% of 360,000 active; AID 540308;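 active = activation above a per-plate cutoff, the mean activation of sample wells on that plate plus 3 SD, cut at about 8% in these data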
Target sequence (P32245 whole entry, looked up): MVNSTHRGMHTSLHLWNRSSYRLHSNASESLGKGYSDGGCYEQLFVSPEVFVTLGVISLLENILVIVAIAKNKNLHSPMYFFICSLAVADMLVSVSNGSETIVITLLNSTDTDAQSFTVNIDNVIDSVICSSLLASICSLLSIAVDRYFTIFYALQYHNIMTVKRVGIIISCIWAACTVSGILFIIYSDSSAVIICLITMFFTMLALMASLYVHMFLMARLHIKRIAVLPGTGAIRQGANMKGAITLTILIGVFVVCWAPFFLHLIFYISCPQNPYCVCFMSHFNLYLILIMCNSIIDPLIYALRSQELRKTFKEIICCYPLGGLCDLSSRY
TAG inh – triacylglycerol accumulation inhibition; 0.66% of 230,000 active; H9c2 cells, Nile Red lipid (TAG) fluorescence; cells loaded with 200 µM oleic acid; AID 651582; inhibition, % at 12.5 µM;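 active = pattern-corrected inhibition of lipid staining of at least 50% with the nuclear-stain viability signal not falling by more than 50%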;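 note: 0% = DMSO wells and 100% = triacsin C control wells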
GalR3 antagonist – antagonists of human GalR3. 0.44% of 360,000 active. AID 651719. inhibition, % at 3 µM. HEK293 GalR3-CNG cAMP membrane potential fluorescence; galR3 body fused to GalR1 C-terminus. O60755;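 active = inhibition above the screen-wide average plus 3 SD, cut at about 13% in these data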;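 note: forskolin and galanin both at EC90 stimulate the cells; cAMP rise reported by CNG channel membrane potential dye signal; 0% = forskolin plus galanin with DMSO and 100% = forskolin alone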
Target sequence (O60755 1-299 limits assumed): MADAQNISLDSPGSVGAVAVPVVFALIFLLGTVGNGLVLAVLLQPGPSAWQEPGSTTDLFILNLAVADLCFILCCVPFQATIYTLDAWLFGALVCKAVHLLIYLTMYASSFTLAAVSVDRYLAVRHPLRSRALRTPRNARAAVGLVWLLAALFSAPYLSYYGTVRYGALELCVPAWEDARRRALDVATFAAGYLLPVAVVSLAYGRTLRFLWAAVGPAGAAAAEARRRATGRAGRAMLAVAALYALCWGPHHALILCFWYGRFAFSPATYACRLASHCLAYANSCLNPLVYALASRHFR
MC4R antagonist – blocks human MC4R cAMP signaling; inhibition, % at 6.5 µM; MC4R-expressing cells, MTII-stimulated cAMP, LANCE TR-FRET; 0.48% of 360,000 active;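 active = inhibition above its plate's cutoff, the mean of tested wells on that plate plus 3 SD, cut at about 29% in these data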;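 note: 0% = Melanotan II alone and 100% = Melanotan II plus saturating MCL0020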
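Material: human MC4R-expressing U2OS cells. Probe or stimulus: Melanotan II challenge. Dosing: 6.5 µM single dose. Times: 30-min compound, 1-h challenge, 1-h detection, room temperature. Technique: TR-FRET with Eu-cAMP and labeled anti-cAMP, 671 nm. Replication: singlicate.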
Efflux pump inh – antifungal efflux pump inhibition, Nile Red retention. S. cerevisiae Candida pump triplex. 0.44% of 330,000 active. inhibition, % at 10 µM;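 active = plate passing quality check with inhibition over a set limit, or well fluorescence over plate mean plus 4 SD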;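 note: Nile Red retained in pooled yeast measured as flow cytometry median fluorescence; 0% = buffer negative control and 100% = Enniatin B positive control; higher means more Nile Red kept so more efflux inhibition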
Calb FLC – C. albicans growth modulation with fluconazole; AID 1979; growth inhibition, % (concentration not given with the values); C. albicans CaCi-2 + fluconazole, Alamar Blue growth, 48 h; 0.57% of 300,000 active;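 active = growth inhibition above about 58% in most replicates, limit read from the data, passing the limit was not always enough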;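 note: all wells also contain fluconazole at 8 µg/ml as a sub-toxic cotreatment; 0% = median of DMSO wells and 100% = median of geldanamycin control wells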
Yeast cmpd fluor – flagged as fluorescent in efflux inhibitor counter-screen; shares compounds with Efflux pump inh; S. cerevisiae AD/pABC3, compound fluorescence, flow cytometry; fluorescence ratio to DMSO, % at 10 µM; 4% of 1,700 active;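 active = fluorescence ratio to DMSO above its plate's cutoff, the plate mean ratio plus 5 SD, cut at about 210% in these data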;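 note: unstained yeast with no Nile Red so the signal is compound autofluorescence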
CaMdr1 efflux inh – blocks the Candida albicans Mdr1 efflux pump in yeast; 1% of 1,700 active; inhibition, % at 10 µM; S. cerevisiae AD/CaMDR1, Nile Red efflux, flow cytometry; shares compounds with Efflux pump inh; AID 588518; in the data active = inhibition above about 26%;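 note: 0% = DMSO vehicle and 100% = reference inhibitor; higher means more Nile Red retained so more efflux inhibition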
CaCdr2 efflux inh – blocks the Candida albicans Cdr2 efflux pump in yeast. Nile Red retention ratio vs DMSO, % at 10 µM. S. cerevisiae AD/CaCDR2, Nile Red retention, flow cytometry. AID 588520. shares compounds with Efflux pump inh. 4% of 1,700 active; in the data active = Nile Red retention ratio vs DMSO above about 190%;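 note: higher ratio means more blocking of Cdr2 efflux of the dye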
CaCdr1 efflux inh – Candida Cdr1 efflux pump inhibition; shares compounds with Efflux pump inh; S. cerevisiae AD/CaCDR1, Nile Red efflux, flow cytometry; inhibition, % at 10 µM; 1% of 1,700 active;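 active = inhibition above the screen-wide mean plus twice its standard deviation, cut at about 32% in these data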
cAMP nonselect – U2OS forskolin cAMP inhibition counter-screen; shares compounds with MC4R antagonist; parental U2OS, LANCE TR-FRET; inhibition, % at 6.5 µM; 26% of 1,600 active;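 active = mean inhibition over triplicates above the low-control well mean plus 3 SD, set per campaign, cut at about 13% in these data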;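 note: signal is single emission at 671 nm which falls as cellular cAMP rises; 0% = forskolin-stimulated wells and 100% = buffer without forskolin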
MC4R antag conf – human MC4R cAMP antagonism confirmation. shares compounds with MC4R antagonist. MC4R-expressing cells, MTII-stimulated cAMP, TR-FRET. inhibition, % at 6.5 µM. 27% of 1,600 active. AID 602195; in the data active = inhibition above about 29%;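 note: 0% = agonist stimulated wells alone and 100% = agonist stimulated wells plus saturating reference antagonist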
An asterisk follows results filed as active; . = no result given; + = active, no number; ! = repeats disagree.

SMILES	MC4R ag barr	TAG inh	GalR3 antagonist	MC4R antagonist	Efflux pump inh	Calb FLC	Yeast cmpd fluor	CaMdr1 efflux inh	CaCdr2 efflux inh	CaCdr1 efflux inh	others
O=C(CCN1CCCCC1)Nc1ccc(Br)cc1C(=O)c1ccccc1	0.1	.	-5.7	0.2	1.4*	5.4	102.2	-0.1	112.4	0.0
N#Cc1ccc(NC(=S)N2Cc3cc(Br)ccc3-n3nncc3C2)cc1	.	.	-1.8	.	.	.	.	.	.	.
Cn1c(=O)cc(OCCCC(=O)N2CCC3(CC2)OCCO3)c2ccccc21	-1.9	14.9	-0.6	-2.8	0.1	-5.7	.	.	.	.
CN1CCc2cc3c(c4c2C1Cc1ccccc1-4)OCO3 (centres undefined)	-0.1	.	-11.6	4.5	-0.1	92.4*	.	.	.	.
COc1cccc(C(=O)C2CCCN(Cc3cccc4c3OCO4)C2)c1 (centres undefined)	-1.8	-1.0	-5.2	29.1*	0.0	107.8*	.	.	.	.	cAMP nonselect=4.0;MC4R antag conf=11.2
CC(=O)[C@H]1CCC2C3CC[C@H]4C[C@@H](O)CC[C@]4(C)C3CC[C@@]21C (some centres undefined)	-0.2	0.1	-2.8	-2.1	0.0	.	.	.	.	.
C=C1C(=O)OC2CC3(C)OC3C3OC3C3=CC(OC3=O)C12 (centres undefined)	-1.6	.	11.3	42.8*	.	.	.	.	.	.	cAMP nonselect=19.2*;MC4R antag conf=32.5*
COC(=O)C1=C(C(=O)OC)C2OC1c1cc3ccccc3cc12	-1.7	70.4*	-2.8	9.8	.	.	.	.	.	.
CN1CCN(Cc2ccc3ccccc3c2)CC1	-2.0	1.9	-11.2	12.4	0.0	1.0	.	.	.	.
O=C(NCCN1CCC2(CC1)C(=O)NCN2c1ccccc1)c1cccnc1Cl	.	.	-5.6	.	.	.	.	.	.	.
C=CCN1C[C@H](C)N(C(c2ccc(C(=O)N(CC)CC)cc2)c2cccc(OC)c2)CC1C (some centres undefined)	.	.	-2.0	.	.	.	.	.	.	.
CC1CCC(NCC(O)c2ccccc2)CC1 (centres undefined)	-0.4	.	-5.8	-4.6	8.2*	3.6	107.9	-0.1	99.6	-0.1
CCOC(=O)c1c(C)n(COCCO)c2ccc(O)cc12	0.4	.	-4.9	-3.9	7.5*	10.7	91.8	-0.2	91.4	-0.1
COc1cccc(C(=O)NCCN2CCC3(CC2)C(=O)NCN3c2ccccc2)c1	.	.	-8.0	.	.	.	.	.	.	.
O=c1c2ccccc2nc(/C=C/c2ccc([N+](=O)[O-])o2)n1-c1ccc(O)cc1	-0.2	.	1.7	-20.9	.	98.3*	.	.	.	.
CC1=C(O)C(=O)C=C2C1=CC=C1C2(C)CCC2(C)C3CC(C)(C(=O)O)CCC3(C)CCC12C (centres undefined)	-2.2	104.6	-4.1	32.4*	.	.	.	.	.	.	cAMP nonselect=-5.3;MC4R antag conf=17.4
C=C1C(=O)OC2CCN3CC=C(COC(=O)C(C)(O)C4(CO4)C1C)C23 (centres undefined)	0.8	.	-3.2	-2.2	.	.	.	.	.	.
C[C@]12CCC3C(CC[C@H]4C[C@H](OC(=O)c5cccnc5)CC[C@]34C)C1CCC2=O (some centres undefined)	2.4	2.9	-3.3	-3.6	0.5	.	.	.	.	.
CCN(CC)c1ccc(/C=C2/C(=O)NC(=O)N(CC3CCCO3)C2=O)cc1 (centres undefined)	-1.1	8.2	-3.5	11.2	-0.1	9.4	.	.	.	.
CCOc1cc2[nH]c(=S)n(CCCC(=O)N3CCC4(CC3)OCCO4)c(=O)c2cc1OCC	-2.3	.	-4.9	29.0*	-0.1	-0.4	.	.	.	.	cAMP nonselect=1.7;MC4R antag conf=8.1
CCOC(=O)C1=C(C(=O)OCC)C2(c3ccccc3)c3ccccc3C1(C)N2C (centres undefined)	.	.	-6.3	.	.	.	.	.	.	.
O=C1NC(=O)C(CCc2ccncc2)(CCc2ccncc2)C(=O)N1C1CCCCC1	2.2	1.3	0.4	18.7	1.0*	6.3	76.9	0.0	120.8	-0.2
CC1=CC(=O)OC2CC3OC4C[C@@H](C)C5OC6CC7O[C@]8(C)C/C=C\C9OC%10CC%11OC(CC(C)CO)CC(O)[C@]%11(C)OC%10CC9OC8C[C@]7(C)O[C@]6(C)CCC5OC4C[C@]3(C)OC12 (some centres undefined)	-1.1	23.5	-2.7	9.4	1.4*	-3.6	105.0	0.2	105.7	0.8
c1ccc2c(c1)[nH]c1cnccc12	1.0	0.8	-3.4	-0.9	0.0	.	.	.	.	.
CC/C(=N\Nc1ccccc1)c1c(O)n(-c2ccc(OC)cc2)c(=O)[nH]c1=O	3.5	-6.2	-0.3	33.0*	0.1	14.3	.	.	.	.	cAMP nonselect=-0.5;MC4R antag conf=-6.1
SMILES	MC4R ag barr	TAG inh	GalR3 antagonist	MC4R antagonist	Efflux pump inh	Calb FLC	Yeast cmpd fluor	CaMdr1 efflux inh	CaCdr2 efflux inh	CaCdr1 efflux inh	others
Cc1cc(N2CCNC[C@H]2C)ccc1N1CCN[C@H](C)C1	.	.	-1.4	.	.	.	.	.	.	.
Cc1c2ccncc2c(C)c2c1[nH]c1ccccc12	1.9	-28.2	.	15.6	5.6*	.	117.5	0.3	95.6	-0.1
O=C1CN=C(c2ccccc2)c2ccccc2N1	-1.6	.	-8.4	0.1	0.0	-13.0	.	.	.	.
C[n+]1c(-c2ccccc2)cc(-c2ccc(Cl)cc2)cc1-c1ccccc1	-0.7	-7.6	-1.1	2.5	-0.1	97.0*	.	.	.	.
CC(C)[C@H]1CC2C3CC=C4C[C@@H](O)CC[C@]4(C)C3CC[C@]2(C)[C@H]1O (some centres undefined)	0.1	4.0	-7.3	9.7	-0.1	.	.	.	.	.
c1ccc(Cc2cnc(N3CCNCC3)nc2)cc1	.	.	-6.6	.	.	.	.	.	.	.
N#Cc1ccc2nc(-c3ccc(CN4CCC(n5nnc6ccccc65)CC4)cc3)c(-c3ccccc3)nc2c1	.	.	-5.7	.	.	.	.	.	.	.
Cc1ccc(-c2cc(-c3ccc(C)cc3)[n+](-c3ccccc3)c(-c3ccc(C)cc3)c2)cc1	6.9	21.2	.	-3.4	34.4*	106.1*	105.0	19.6	+	15.2
Cc1cccc(N2C(=O)NC(=O)/C(=C\c3cc(C)n(-c4sc5c(c4C#N)CCCC5)c3C)C2=O)c1C	1.0	-3.9	-5.2	-5.0	0.2	9.6	.	.	.	.
Cc1ccc(N2C(=O)NC(=O)/C(=C/c3ccoc3)C2=O)cc1	-2.4	10.9	-2.6	32.8*	.	.	.	.	.	.	cAMP nonselect=2.7;MC4R antag conf=-1.9
CCN(CC)C(=O)c1ccc(NC(=O)COc2ccc([N+](=O)[O-])cc2Cl)cc1	0.1	.	7.5	12.6	18.9*	-11.9	116.4	0.3	118.7	0.2
